Data reported in article PMC7240809 (ACS Omega, 2020).
Each block holds one molecule with its values, some of them ahead of it.

Columns and labels:
[1] = In vivo stability, radio-HPLC of mouse urine; set-up: species or system mice; settings: 1 h p.i., intravenous
Summary of the method: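 Mice under 2% isoflurane received approximately 4–6 MBq 68Ga-labeled test peptide intravenously and recovered freely. At 1 h p.i. they were euthanized by CO2, and urine was collected. Urine was analyzed for metabolites by reversed-phase C18 HPLC in 21% acetonitrile with 0.1% TFA to give percent intact peptide. Three or four independent experiments were run.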

[2] = test system: B16–F10 cells; test: Internalization assay; assay type: cell-based, Mus musculus; settings: 2 h, 37 °C
Summary of the method: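 B16–F10 mouse melanoma cells were grown in DMEM with 10% FBS and penicillin/streptomycin, then seeded overnight on poly-D-lysine plates. They were incubated with 68Ga-labeled test peptide at 37 °C with mild agitation for 30, 60, 90 or 120 min, then washed with PBS. Cells were trypsinized for the internalized fraction, and both fractions were gamma-counted in triplicate or quadruplicate.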

[3] = Biodistribution in C57BL/6J mice bearing B16–F10 melanoma; assay type: in vivo; settings: C57BL/6J, mouse, total radioactivity; for tissue uptake at 1 h / tissue uptake at 2 h: intravenous; for tissue to tissue ratio at 1 h / tissue to tissue ratio at 2 h: iv
Summary of the method: (§1)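 Male C57BL/6J mice (8–12 weeks) were inoculated subcutaneously on the right dorsal flank with 1 × 10^6 B16–F10 cells and used at 6–8 mm tumor diameter. They received 1–2 MBq 68Ga-labeled test peptide by tail vein under anesthesia, with or without co-injected 0.5 mg BMS 470539. At 1 or 2 h p.i., blood and organs were weighed and gamma-counted. Uptake is %ID/g (mean ± SD); blocked vs unblocked compared by two-way ANOVA with Holm–Sidak.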

[4] = test system: B16–F10 melanoma; test: as above; assay type: in vivo
Summary of the method: as §1

[5] = biological target: melanocortin 1 receptor (MC1R); settings: read-out: binding affinity (Ki) to MC1R; cited from earlier work
[6] = biological target: MC5R; settings: read-out: binding affinity to MC5R; cited from earlier work
[7] = biological target: MC3R; settings: read-out: binding affinity to MC3R; cited from earlier work
[8] = biological target: MC4R (Homo sapiens) (UniProt P32245); settings: cited from earlier work
UniProt P32245, sequence (P32245 whole entry): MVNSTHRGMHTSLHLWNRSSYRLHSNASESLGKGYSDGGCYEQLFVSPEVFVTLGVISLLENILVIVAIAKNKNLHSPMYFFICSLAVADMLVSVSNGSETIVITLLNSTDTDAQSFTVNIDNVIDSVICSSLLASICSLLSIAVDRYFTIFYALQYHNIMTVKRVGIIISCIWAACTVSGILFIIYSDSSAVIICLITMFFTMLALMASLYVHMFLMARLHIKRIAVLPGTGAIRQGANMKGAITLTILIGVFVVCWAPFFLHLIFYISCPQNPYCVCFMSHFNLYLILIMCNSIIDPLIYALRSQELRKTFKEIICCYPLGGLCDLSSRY

[9] = biological target: MC3R (Homo sapiens) (UniProt P41968); settings: cited from earlier work
UniProt P41968, sequence (P41968 whole entry): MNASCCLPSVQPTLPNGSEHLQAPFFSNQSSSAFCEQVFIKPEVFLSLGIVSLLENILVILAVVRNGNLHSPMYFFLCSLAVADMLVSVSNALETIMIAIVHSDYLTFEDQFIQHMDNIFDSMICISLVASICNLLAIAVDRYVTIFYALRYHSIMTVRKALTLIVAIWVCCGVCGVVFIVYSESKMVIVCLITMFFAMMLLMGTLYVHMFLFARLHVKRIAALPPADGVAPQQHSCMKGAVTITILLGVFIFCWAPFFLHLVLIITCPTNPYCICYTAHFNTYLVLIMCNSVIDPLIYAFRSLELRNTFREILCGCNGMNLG

[10] = biological target: MC1R (Homo sapiens) (UniProt Q01726); settings: cited from earlier work
UniProt Q01726, sequence (Q01726 whole entry): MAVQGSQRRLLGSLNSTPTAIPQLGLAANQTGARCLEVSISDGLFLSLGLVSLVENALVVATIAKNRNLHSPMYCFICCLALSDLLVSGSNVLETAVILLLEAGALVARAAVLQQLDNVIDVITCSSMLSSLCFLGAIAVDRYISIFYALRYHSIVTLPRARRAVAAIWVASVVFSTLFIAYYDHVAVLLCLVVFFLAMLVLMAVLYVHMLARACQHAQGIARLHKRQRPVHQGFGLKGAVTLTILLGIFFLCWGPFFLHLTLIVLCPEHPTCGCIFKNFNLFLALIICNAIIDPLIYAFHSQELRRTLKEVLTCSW

[11] = biological target: MC5R (Homo sapiens) (UniProt P33032); settings: cited from earlier work
UniProt P33032, sequence (P33032 whole entry): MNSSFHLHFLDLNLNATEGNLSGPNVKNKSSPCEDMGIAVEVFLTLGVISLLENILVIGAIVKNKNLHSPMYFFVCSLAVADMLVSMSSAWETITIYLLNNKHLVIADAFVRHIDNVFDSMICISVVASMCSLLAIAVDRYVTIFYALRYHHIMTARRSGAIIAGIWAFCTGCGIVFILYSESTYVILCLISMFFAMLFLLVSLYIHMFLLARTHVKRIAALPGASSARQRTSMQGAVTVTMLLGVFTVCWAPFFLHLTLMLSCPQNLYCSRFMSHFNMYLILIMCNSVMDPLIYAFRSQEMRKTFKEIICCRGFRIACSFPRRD

[12] = biological target: MC4R; settings: read-out: binding affinity to MC4R; cited from earlier work

- percentage of intact peptide [1]: ≥ 98%
- tissue uptake at 1 h ([3]; B16F10 tumor): 6.33 ± 1.48 %ID/g
- tissue uptake at 1 h ([3]; adrenal glands): 0.79 ± 0.72 %ID/g
- tissue uptake at 1 h ([3]; blood): 0.65 ± 0.12 %ID/g
- tissue uptake at 1 h ([3]; bone): 0.33 ± 0.18 %ID/g
- tissue uptake at 1 h ([3]; heart): 0.24 ± 0.06 %ID/g
- tissue uptake at 1 h ([3]; intestine, 0.5 mg): 0.17 ± 0.05 %ID/g
- tissue uptake at 1 h ([3]; intestine): 0.34 ± 0.07 %ID/g
- tissue uptake at 1 h ([3]; kidneys): 5.59 ± 0.88 %ID/g
- tissue uptake at 1 h ([3]; liver): 0.53 ± 0.07 %ID/g
- tissue uptake at 1 h ([3]; lungs): 0.69 ± 0.11 %ID/g
- tissue uptake at 1 h ([3]; muscle): 0.16 ± 0.05 %ID/g
- tissue uptake at 1 h ([3]; stomach): 0.22 ± 0.11 %ID/g
- tissue uptake at 1 h ([3]; thyroid): 0.3 ± 0.08 %ID/g
- tissue to tissue ratio at 1 h ([3]; tumor and blood): 9.94 ± 2.93
- tissue to tissue ratio at 1 h ([3]; tumor and bone): 23.3 ± 12.1
- tissue to tissue ratio at 2 h ([3]; tumor and bone): 52.7 ± 13.4
- tissue to tissue ratio at 1 h ([3]; tumor and kidneys): 1.13 ± 0.22
- tissue to tissue ratio at 1 h ([3]; tumor and liver): 11.9 ± 2.26
- tissue to tissue ratio at 2 h ([3]; tumor and liver): 11.8 ± 2.72
- tissue to tissue ratio at 1 h ([3]; tumor and muscle): 40.6 ± 11.9
- tissue uptake at 2 h ([3]; male, seminal glands): 0.04 ± 0.01 %ID/g
- tissue uptake at 1 h ([3]; male, testes): 0.2 ± 0.06 %ID/g
- tissue uptake at 2 h ([3]; male, testes): 0.07 ± 0.01 %ID/g
- tumor/blood uptake ratio ([4]; 1 h p.i. blocked (n = 5), co-injection of 0.5 mg BMS 470539): 2.24 ± 0.40
- tumor/blood uptake ratio ([4]; 1 h p.i. unblocked (n = 5)): 9.94
- tumor/bone uptake ratio ([4]; 1 h p.i. unblocked (n = 5)): 23.3
- tumor/muscle uptake ratio ([4]; 1 h p.i. unblocked (n = 5)): 40.6
- tumor/blood uptake ratio ([4]; 2 h p.i. unblocked (n = 4)): 27.7
- tumor/bone uptake ratio ([4]; 2 h p.i. unblocked (n = 4)): 52.7
- tumor/muscle uptake ratio ([4]; 2 h p.i. unblocked (n = 4)): 125
Molecule: CCCC[C@H](NC(=O)CN1CCC(NC(=O)CN2CCN(CC(=O)O)CCN(CC(=O)O)CCN(CC(=O)O)CC2)CC1)C(=O)N[C@H]1CC(=O)NCCCC[C@@H](C(N)=O)N(C)C(=O)[C@H](Cc2c[nH]c3ccccc23)N(C)C(=O)[C@H](CCCNC(=N)N)N(C)C(=O)[C@@H](Cc2ccccc2)NC(=O)[C@H](Cc2cnc[nH]2)N(C)C1=O [[^68Ga]Ga-CCZ01099, metal not drawn]
- radioactivity internalized [2]: 48%
- reduction of tumor uptake by blocking ([4]; 1 h p.i., blocking with BMS 470539, p < 0.001): 91%

Molecule: Ac-Nle^4-Cyclo[Asp^5-His^6-D-Phe^7-Arg^8-Trp^9-Lys^10]αMSH4-10-NH2 [MTII]
- Ki [5]: 0.69 nM
- Ki [6]: 46.1 nM
- Ki [7]: 34.1 nM

Molecule: αMSH (from UniProt P01189)
- Ki [8]: 900 nM
- Ki [9]: 31.5 nM
- Ki [10]: 0.23 nM
- Ki [11]: 7160 nM

Molecule: Alpha-melanocyte-stimulating hormone [αMSH]
- Ki [12]: 900 nM
